Experimental data pooled from the literature.
In brackets after ≈: the same amount, converted by molar mass.

O=C(NCc1ccc(Cl)cc1)c1cn(Cc2ccc(Cl)cc2)c2ccc(Oc3ccccc3)cc2c1=O
IC50 (MCF7; cell growth or viability, MTT; 48 h): 171 µM

O=c1cc(CSc2ccc(N=Cc3ccccc3C(F)(F)F)cc2)occ1O
IC50 (DPPH scavenging, absorbance; 30 min): 36.2 µM

O=C(N1CCC2(CC1)OCC(CNS(=O)(=O)c1ccc(-c3ccccc3)cc1)O2)C1(c2ccccc2)CCCC1 (centres unmarked)
inhibition (Chikungunya virus; viral replication, inhibitor; 40 µM): 75%

Cc1ccc(C=Nc2ccc(SCc3cc(=O)c(O)co3)cc2)cc1
IC50 (DPPH scavenging, absorbance; 30 min): 9.06 µM

S=c1[nH]nc(NCNc2n[nH]c(=S)s2)s1
EC50 (Xanthomonas oryzae; microbial growth): 16 µg/mL (≈ 57.5 µM)

COc1ccc(C=Nc2ccc(SCc3cc(=O)c(O)co3)cc2)cc1
IC50 (DPPH scavenging, absorbance; 30 min): 15.6 µM

CC(C)C[C@@H](NC(=O)[C@H](C)NC(=O)CNC(=O)[C@@H](NC=O)C(C)C)C(=O)N[C@@H](C)C(=O)N[C@@H](C(=O)N[C@H](C(=O)N[C@@H](C(=O)N[C@@H](Cc1c[nH]c2ccccc12)C(=O)N[C@H](CC(C)C)C(=O)N[C@@H](Cc1ccc2cc[nH]c2c1)C(=O)N[C@H](CC(C)C)C(=O)N[C@@H](Cc1c[nH]c2ccccc12)C(=O)N[C@H](CC(C)C)C(=O)N[C@@H](Cc1c[nH]c2ccccc12)C(=O)NCCO)C(C)C)C(C)C)C(C)C
GI50 (MCF7; cell growth or viability, SRB; 48 h): 0.11 µM

CCCCCCN(CC1COC2(CCN(C(=O)C3(c4ccccc4)CCCC3)CC2)O1)S(=O)(=O)N(C)Cc1ccccc1 (centres unmarked)
inhibition (Chikungunya virus; viral replication, inhibitor; 40 µM): 70%

O=C(NCc1ccc(F)cc1)c1cn(Cc2ccc(C(F)(F)F)cc2)c2ccc(Oc3ccccc3)cc2c1=O
IC50 (MCF7; cell growth or viability, MTT): < 12 µM

CC(Oc1ccc(O)cc1)(P(=O)(O)O)P(=O)(O)O
IC50 (Chikungunya virus; viral replication; Vero): 548 µM

CC[C@H](C)C[C@H](C)CCCCCCCCC(=O)N[C@H]1C[C@@H](O)[C@@H](NCCN)NC(=O)[C@@H]2[C@@H](O)CCN2C(=O)[C@H]([C@H](O)CCN)NC(=O)[C@H]([C@H](O)[C@@H](O)c2ccc(O)cc2)NC(=O)[C@@H]2C[C@@H](O)CN2C(=O)[C@H]([C@@H](C)O)NC1=O
MIC (Candidozyma auris; microbial growth, broth dilution; 48 h): 2 µg/mL (≈ 1.83 µM)

O=C(NCc1ccc(F)cc1)c1cn(Cc2ccc(F)cc2)c2ccc(Oc3ccccc3)cc2c1=O
IC50 (MCF7; cell growth or viability, MTT; 24 h): > 500 µM

O=c1cc(CSc2ccc(N=Cc3ccc([N+](=O)[O-])cc3)cc2)occ1O
IC50 (DPPH scavenging, absorbance; 30 min): 28.5 µM

O=C(NCc1ccc(C(F)(F)F)cc1)c1cn(Cc2ccc(Cl)cc2)c2ccc(Oc3ccccc3)cc2c1=O
IC50 (MCF7; cell growth or viability, MTT; 24 h): 177 µM

S=P1(C2CCCCC2)CCCCC1
IC50 (SW-620; cell growth or viability, MTT; 72 h): > 100 µM

O=c1cc(CSc2ccc(N=Cc3ccc(O)cc3)cc2)occ1O
IC50 (DPPH scavenging, absorbance; 30 min): 8.85 µM

Cc1ccc(CNC(=O)c2cn(Cc3ccc(Cl)cc3)c3ccc(Oc4ccccc4)cc3c2=O)cc1
IC50 (MCF7; cell growth or viability, MTT; 48 h): 105 µM
